Results on seven compounds are retold here after ChEMBL document CHEMBL1143957, “Inhibitory property of the Piper betel phenolics against photosensitization-induced biological damages” (Bioorg Med Chem, 2008).

Data set [1] has as its system Liver. As to the kind of experiment: Protection against 30 mins photoirradiation-induced lipid peroxidation damage in rat liver mitochondria assessed as prevention of TBARS formation at 180 uM. It counts as functional. Summed up: (§1)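 Rat liver mitochondria (0.5 mg protein/mL final) with methylene blue (50 µg/mL) and test agent in KH₂PO₄–KOH buffer pH 7.4, held at 37 °C and irradiated 30 min with a 100 W tungsten lamp (32.45 W m⁻²). TBARS were measured after 15 min boiling with TBA/TCA/EDTA/HCl reagent, centrifugation and A532 against a malonaldehyde standard. Unirradiated endogenous TBARS were subtracted. Results are % protection, mean ± SEM, n = 5.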

The subject of data set [2] is Liver. As to the kind of experiment: Protection against 30 mins photoirradiation-induced damage in rat liver mitochondria assessed as reduction of lipid hydroperoxide formation at 180 uM. Also noted: scale not given: the % may be the effect or the level left. It counts as functional. Summed up: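 Lipid hydroperoxide read-out: mitochondrial protein (0.5 mg/mL) plus methylene blue (50 µg/mL) with test agent at 180 µM added before a 30 min photo-irradiation. LOOH was quantified as absorbance at 560 nm. Mean ± SEM, n = 5.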

The subject of data set [3] is Liver. The data set is described as follows: Protection against 30 mins photoirradiation-induced lipid peroxidation damage in rat liver mitochondria assessed as prevention of TBARS formation at 60 uM. It counts as functional. In outline: as §1
In data set [4] the test system is Liver. The data set is described as follows: Protection against 30 mins photoirradiation-induced lipid peroxidation damage in rat liver mitochondria assessed as prevention of TBARS formation at 30 uM. In kind it is functional. Summed up:
as §1

Data set [5] concerns Liver. As to the kind of experiment: Protection against 30 mins photoirradiation-induced lipid peroxidation damage in rat liver mitochondria assessed as prevention of TBARS formation at 2 mM. It counts as functional. Summed up:
as §1

Data set [6] deals with Liver. As to the kind of experiment: Protection against photoirradiation-induced lipid peroxidation damage in rat liver mitochondria at 10 mM. It counts as functional. Summed up:
as §1

For data set [7], the system named is Liver. As to the kind of experiment: Protection against photoirradiation-induced lipid peroxidation damage in rat liver mitochondria at 100 mM. In kind it is functional. In outline: as §1
The subject of data set [8] is L929. As to the kind of experiment: Prevention of 15 mins photoirradiation-induced damage in mouse L929 cells assessed as survival at 5 uM by MTT assay. It counts as functional. The settings on record: L929, light or radiation study, 0.25 h, read-out: Survival. (Formazan colour is commonly taken as a measure of viable cells.)
Data set [9] is described as follows: Cytotoxicity against mouse L929 cells assessed as survival at 20 uM after 20 hrs by MTT method relative to control. It counts as cell-based. To be noted: read-out: Survival.
In data set [10] the test system is L929. As to the kind of experiment: Prevention of 5 mins photoirradiation-induced damage in mouse L929 cells assessed as survival at 10 uM by MTT assay. In kind it is functional. The settings on record: L929, light or radiation study, read-out: Survival.
For data set [11], the system named is L929. As to the kind of experiment: Prevention of 10 mins photoirradiation-induced damage in mouse L929 cells assessed as survival at 5 uM by MTT assay. The settings on record: L929, light or radiation study, read-out: Survival. It counts as functional.
Data set [12] relates to L929. As to the kind of experiment: Prevention of 10 mins photoirradiation-induced damage in mouse L929 cells assessed as survival at 10 uM by MTT assay. In kind it is functional. The settings on record: L929, light or radiation study, read-out: Survival.
In data set [13] the test system is L929. The data set is described as follows: Prevention of 15 mins photoirradiation-induced damage in mouse L929 cells assessed as survival at 9 uM by MTT assay. It counts as functional. The settings on record: L929, light or radiation study, 0.25 h, read-out: Activity. Summed up:
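L929 mouse fibroblasts (RPMI 1640, 10% heat-inactivated FCS, 37 °C, 5% CO₂) were seeded at 2 × 10⁴ cells/well, preincubated with test agent in serum-free RPMI for 2 h, then given methylene blue (9 or 18 µM) in PBS for 2 h. Cells were washed and exposed to a 100 W tungsten lamp at room temperature for 0–15 min, then grown in 10% FCS RPMI for 72 h. Viability was measured by MTT (0.5 mg/mL, 4 h), SDS lysis and A550; n = 5.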

Data set [14] concerns L929. As to the kind of experiment: Prevention of 15 mins photoirradiation-induced damage in mouse L929 cells assessed as survival at 10 uM by MTT assay. It counts as functional. The settings on record: L929, light or radiation study, 0.25 h, read-out: Survival.
A short description of data set [15]: Cytotoxicity against mouse L929 cells assessed as survival at 10 uM after 20 hrs by MTT method relative to control. The settings on record: read-out: Survival. It counts as cell-based.
Data set [16] has as its system L929. As to the kind of experiment: Prevention of 5 mins photoirradiation-induced damage in mouse L929 cells assessed as survival at 5 uM by MTT assay. In kind it is functional. To be noted: L929, light or radiation study, read-out: Survival.
A short description of data set [17]: Cytotoxicity against mouse L929 cells assessed as survival at 5 uM after 20 hrs by MTT method relative to control. To be noted: read-out: Survival. It counts as cell-based.
For data set [18], the system named is L929. The data set is described as follows: Prevention of 5 mins photoirradiation-induced damage in mouse L929 cells assessed as survival at 18 uM by MTT assay. In kind it is functional. The settings on record: L929, light or radiation study, read-out: Survival.
Data set [19] in a line: Cytotoxicity against mouse L929 cells assessed as survival at 18 uM after 20 hrs by MTT method relative to control. In kind it is cell-based. The settings on record: read-out: Survival.
The test system of data set [20] is L929. As to the kind of experiment: Prevention of 10 mins photoirradiation-induced damage in mouse L929 cells assessed as survival at 18 uM by MTT assay. In kind it is functional. To be noted: L929, light or radiation study, read-out: Survival.
The nature of data set [21]: Cytotoxicity against mouse L929 cells assessed as survival at 9 uM after 20 hrs by MTT method relative to control. In kind it is cell-based. To be noted: read-out: Survival.
In data set [22] the test system is L929. The data set is described as follows: Prevention of 15 mins photoirradiation-induced damage in mouse L929 cells assessed as survival at 18 uM by MTT assay. In kind it is functional. To be noted: L929, light or radiation study, 0.25 h, read-out: Survival.

With `C=CCc1ccc(OC)c(O)c1`, the Activity in the data set with Liver [1] amounted to 72%; in the data set on Liver [2], 61.5%; in the data set on Liver [3], 40%; in the data set on Liver [4], 22%.
For the compound `COc1cc(C=O)ccc1O`, in the data set on Liver [5], the Activity is 34%.
`N[C@@H](CCC(=O)N[C@@H](CS)C(=O)NCC(=O)O)C(=O)O` came in with an Activity in the data set on Liver [6] of 35.6%.
In the case of `O=C1O[C@H]([C@@H](O)CO)C(O)=C1O`, the Activity with Liver [6] turned out to be 25.7%.
For `OC[C@@H](O)[C@@H](O)[C@H](O)[C@H](O)CO`, the Activity with Liver [7] worked out at 20.1%.
For the compound `C=CCc1ccc(O)c(O)c1` [HYDROXYCHAVICOL], the viability at 5 µM in the data set with L929 [8] turned out to be 85.4%; in the data set on L929 [11], 88.3%; in the data set on L929 [16] it was 89.1%. Moreover, the Activity worked out at 86% in the data set with Liver [1], 87% in the data set on Liver [2], 48% in the data set on Liver [3] and 32% in the data set with Liver [4]. In addition, in data set [9], the viability at 20 h, 20 µM was found to be 75.7%. For the same compound, the viability at 10 µM in the data set on L929 [10] came to 94.2%; with L929 [12], 92.2%; with L929 [14], 82.9%. In addition, the viability at 9 µM with L929 [13] amounted to 6%. For the same compound, the viability at 20 h, 10 µM in [15] worked out at 96.5%. In data set [17], the viability at 20 h, 5 µM is 96.2%.
As to `CN(C)c1ccc2nc3ccc(N(C)C)cc3[s+]c2c1` [METHYLENE BLUE ANHYDROUS], the viability at 18 µM came to 67.6% in the data set with L929 [18], 64.4% in the data set with L929 [20] and 48.9% in the data set on L929 [22]. For the same compound, the viability at 20 h, 18 µM in [19] turned out to be 95.3%. Moreover, the viability at 20 h, 9 µM in [21] amounted to 102%. Besides, the viability at 9 µM in the data set with L929 [13] was 14%.
